The results in this text go back to ChEMBL document CHEMBL1240423, “Synthesis and evaluation of quinazolinone derivatives as inhibitors of NF-kappaB, AP-1 mediated transcription and eIF-4E mediated translational activation: inhibitors of multi-pathways involve in cancer” (Eur J Med Chem, 2010).

pIC50: −log10 of the molar value.

Test [1] deals with HEK293. The test can be described thus: Inhibition of NF-kappaB expressed in HEK293 cells assessed as inhibition of TNF-alpha-induced transcriptional activation at 1 uM treated 24 hrs before TNFalpha challenge by luciferase reporter gene assay relative to control. It is filed as cell-based. The procedure, abridged: (§1)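 Luciferase reporter screen with each sample in triplicate in two or three independent experiments. Values are the average of those experiments. Rapamycin served as the reference eIF-4E inhibitor.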

Test [2] deals with Transcription factor Jun (Homo sapiens) (UniProt P05412). The test can be described thus: Inhibition of AP1 expressed in HEK293 cells assessed as inhibition of PMA-induced transcriptional activation at 1 uM treated 24 hrs before PMA challenge by luciferase reporter gene assay relative to control. In kind it is cell-based. The method in brief:
as §1

A short description of test [3]: Inhibition of NF-kappaB expressed in HEK293 cells assessed as inhibition of TNF-alpha-induced transcriptional activation treated 24 hrs before TNFalpha challenge by luciferase reporter gene assay. It is filed as cell-based. The method in brief: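 Six-point dose response […] in ½-log steps, screened as in the primary reporter assay. IC50 calculated from the dose-response data.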
(In general: Reporter assays use an easily measured gene product as a stand-in for the process of interest.)

The target of test [4] is Eukaryotic translation initiation factor 4E (Homo sapiens) (UniProt P06730). Nature of the test: Inhibition of eIF-4E expressed in human FaDu cells assessed as inhibition of translational activation at 1 uM by luciferase reporter gene assay relative to control. In kind it is cell-based. The procedure, abridged:
as §1

The subject of test [5] is HEK293. The test can be described thus: Inhibition of NF-kappaB expressed in HEK293 cells assessed as inhibition of TNF-alpha-induced transcriptional activation at 3.3 uM treated 2 hrs before TNFalpha challenge measured after 24 hrs by luciferase reporter gene assay relative to control. It is filed as cell-based. The method in brief:
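Stably transfected NF-κB reporter cells plated, then after 24 h pretreated with compound at six concentrations for 2 h before 20 ng/ml TNF-α induction. Cells later lysed, luciferase activity read and normalized.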

For the next test, the system named is FaDu. Nature of the test: Cytotoxicity against human FADU cells assessed as growth inhibition at 3.3 uM by MTT assay. In kind it is functional. For orientation: Tetrazolium dyes change colour on reduction, which living cells bring about.
The nature of test [6]: Inhibition of NF-kappaB expressed in HEK293 cells assessed as inhibition of TNF-alpha-induced transcriptional activation treated 2 hrs before TNFalpha challenge measured after 24 hrs by luciferase reporter gene assay. In kind it is cell-based. The method in brief: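 Stably transfected NF-κB luciferase reporter cells were plated, and 24 h later given test compound at six concentrations for 2 h. TNF-α was then added at 20 ng/ml to induce transcription. Cells were then lysed, luciferase activity was recorded, and values were normalised.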

As a reminder, the inhibition is the change of the read-out against control, counted positive when it falls. By pIC50 is commonly meant the IC50 on a negative log10 scale, so that one unit is a factor of ten.

Transcription factor Jun (Homo sapiens), sequence (P05412 whole entry): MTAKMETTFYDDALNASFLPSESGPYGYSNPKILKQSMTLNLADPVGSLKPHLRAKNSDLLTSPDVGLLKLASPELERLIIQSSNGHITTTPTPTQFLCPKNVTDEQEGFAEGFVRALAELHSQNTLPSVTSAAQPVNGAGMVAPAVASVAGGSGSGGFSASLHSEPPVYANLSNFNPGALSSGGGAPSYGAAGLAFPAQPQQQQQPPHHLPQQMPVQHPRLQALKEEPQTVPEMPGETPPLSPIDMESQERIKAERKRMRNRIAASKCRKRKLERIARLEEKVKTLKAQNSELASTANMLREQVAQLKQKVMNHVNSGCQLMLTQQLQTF
Eukaryotic translation initiation factor 4E (Homo sapiens), sequence (P06730 whole entry): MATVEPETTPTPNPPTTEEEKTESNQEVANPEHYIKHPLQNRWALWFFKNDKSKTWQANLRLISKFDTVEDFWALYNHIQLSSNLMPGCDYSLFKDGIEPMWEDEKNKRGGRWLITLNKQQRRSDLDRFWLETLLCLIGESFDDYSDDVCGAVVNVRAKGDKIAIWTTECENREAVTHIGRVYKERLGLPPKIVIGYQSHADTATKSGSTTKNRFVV

Consider `CCOC(=O)Nc1nc(-c2ccccc2)c(-c2nc3ccccc3c(=O)n2-c2ccccc2)s1`, for which the inhibition was 32% in the test on HEK293 [1] and 7% in test [2]. Also, the negative logarithm of the IC50 (pIC50) in test [3] is less than 5.00.

As for `CNc1nc(-c2ccccc2)c(-c2nc3ccccc3c(=O)n2-c2ccccc2)s1`, the inhibition was determined as 71% in the test on HEK293 [1], 58% in test [2] and 33% in test [4].

As for `O=c1c2ccccc2nc(-c2sc(Nc3ccc(Cl)cc3)nc2-c2ccccc2)n1-c1ccc(Cl)cc1`, the inhibition was 62% with HEK293 [1], 47% in test [2], 34% in test [4] and greater than 70% with HEK293 [5]. Besides, in test [3], the pIC50 was 5.48.

For `CCOC(=O)Nc1nc(-c2ccccc2)c(-c2nc3ccccc3c(=O)n2-c2ccc(Cl)cc2)s1`, the results for the inhibition (in the test with HEK293 [1]; in test [2]; in test [4]) were 24%, 20% and 18%, respectively.

Regarding `O=c1c2ccccc2nc(-c2sc(Nc3ccccc3)nc2-c2ccccc2)n1-c1ccccc1`, the inhibition stood at 71% with HEK293 [1], 51% in test [2] and 37% in test [4].

With `O=c1c2ccccc2nc(-c2sc(Nc3ccccc3)nc2-c2ccccc2)n1-c1ccc(Cl)cc1`, the inhibition turned out to be 67% in the test with HEK293 [1], 39% in test [2] and 38% in test [4].

`CCOC(=O)Nc1nc(C)c(-c2nc3ccccc3c(=O)n2-c2ccc(Cl)cc2)s1`: the inhibition was 54% in the test on HEK293 [1], 30% in test [2], 50% in test [4] and greater than 70% with HEK293 [5]. Also, in test [3], the pIC50 was 4.80.

With `O=c1c2ccccc2nc(-c2sc(Nc3ccc(Cl)cc3)nc2-c2ccccc2)n1-c1ccccc1`, the results for the inhibition (in the test on HEK293 [1]; in test [2]) were 71% and 57%, respectively.

In the case of `Cc1nc(Nc2ccc(Cl)cc2)sc1-c1nc2ccccc2c(=O)n1-c1ccc(Cl)cc1`, the inhibition in the test with HEK293 [1] was determined as 79%; in test [2], 75%; in test [4], 26%. The pIC50 in test [3] is 4.82.

Take `O=C(Nc1nc(-c2ccccc2)c(-c2nc3ccccc3c(=O)n2-c2ccccc2)s1)c1ccccc1`: the inhibition is 43% in the test with HEK293 [1], 26% in test [2] and 30% in test [4].

Consider `COc1ccc(-n2c(-c3sc(NC(=O)c4ccccc4)nc3-c3ccccc3)nc3ccccc3c2=O)cc1`, for which the inhibition in the test with HEK293 [1] is 12%; in test [2], 8%; in test [4], 31%.

For `CNc1nc(C)c(-c2nc3ccccc3c(=O)n2-c2ccc(Cl)cc2)s1`, the inhibition amounted to 80% with HEK293 [1] and 61% in test [4]. For the same compound, the pIC50 in test [3] is 4.92; in test [6], 5.48. In addition, the inhibition at 3.3 µM with FaDu was found to be 20%.

In the case of `CCOC(=O)Nc1nc(-c2ccccc2)c(-c2nc3ccccc3c(=O)n2-c2ccc(OC)cc2)s1`, the inhibition in the test with HEK293 [1] stood at 29%; in test [2], 34%; in test [4], 15%.

In the case of `O=C(Nc1nc(-c2ccccc2)c(-c2nc3ccccc3c(=O)n2-c2ccc(Cl)cc2)s1)c1ccccc1`, the values for the inhibition (with HEK293 [1]; in test [2]; in test [4]) were 73%, 36% and 39%, respectively.

For `Cc1nc(Nc2ccccc2)sc1-c1nc2ccccc2c(=O)n1-c1ccc(Cl)cc1`, the inhibition in the test on HEK293 [1] came to 66%; in test [2], 29%; in test [4] it was 67%. Moreover, the negative logarithm of the IC50 (pIC50) in test [6] is 5.26.

For the compound `COc1ccc(-n2c(-c3sc(Nc4ccccc4)nc3-c3ccccc3)nc3ccccc3c2=O)cc1`, the inhibition worked out at 63% with HEK293 [1], 19% in test [2] and 16% in test [4].

As to `COc1ccc(-n2c(-c3sc(Nc4ccc(Cl)cc4)nc3-c3ccccc3)nc3ccccc3c2=O)cc1`, the inhibition with HEK293 [1] is 46%; in test [2] it was 59%; in test [4] it was 32%; in the test on HEK293 [5], greater than 70%. In test [3], the pIC50 is 4.70.

Turning to `CNc1nc(-c2ccccc2)c(-c2nc3ccccc3c(=O)n2-c2ccc(Cl)cc2)s1`, the figures for the inhibition (in the test with HEK293 [1]; in test [2]; in test [4]) were 72%, 67% and 40%, respectively. For the same compound, the pIC50 in test [3] is less than 3.60.
